Laboratory results taken from the RNAGym collection of RNA variant scans (doi:10.1126/science.aae0568).
Fewer inactive variants are shown than the library holds.

B1: tRNA (parent)
chain: GUUCCGUUGGCGUAAUGGUAACGCGUCUCCCUCCUAAGGAGAAGACUGCGGGUUCGAGUCCCGUACGGAACG

Variants of: B1
Assay: yeast fitness relative to wild type (ratio to wild type); higher = fitter; tRNA-Arg(CCU), competitive growth, 37 C, YPD
Method in brief: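 Variants of the tRNA-Arg(CCU) gene were chemically synthesised with a 3% per-site mutation rate across 69 sites and placed at the native genomic locus in Saccharomyces cerevisiae. Six parallel replicates of the pooled strains were competed in YPD at 37°C for 24 hours, and gene amplicons from the start and end populations were read by 100-nucleotide paired-end sequencing. Darwinian fitness relative to wild type was derived from changes in genotype frequencies. Genotypes required ≥ 100 starting reads, and estimates < 0.5 were set to 0.5.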
C4G A37U G58C C60A showed a yeast fitness of at most 0.5. Variant C4G G17A C61U has a yeast fitness of 0.56. With C4G G25C A45C C46A the yeast fitness was 0.619. In the case of C4G U7C C27A A69U, the yeast fitness is reported as 0.531. In the case of C4G U8G G9A C11U C34G C49U, the yeast fitness is reported as at most 0.5. Work on C4G G17A G50A C55U G67C yielded a yeast fitness of at most 0.5. Variant C4G U7A A42C G48C has a yeast fitness of at most 0.5. With C4G A40U C49A C55U the yeast fitness was 0.515. C4G U8A G12A G48A C62U showed a yeast fitness of at most 0.5. With C4G U8C G18C A21C C55U the yeast fitness was at most 0.5. C4G A40G A45G gave a yeast fitness of at most 0.5. C4G G44A A45C G63A gave a yeast fitness of at most 0.5. In the case of C4G G39C, the yeast fitness is reported as 0.747. Work on C4G U19A C27A yielded a yeast fitness of 0.741. For C4G C31U A57U, the yeast fitness was 0.665. With C4G C24A C46U C60A the yeast fitness was 0.521. Work on C4G A36C A37G U64A yielded a yeast fitness of at most 0.5. With C4G G10C the yeast fitness was 0.659. For C4G G6A U64A, the yeast fitness was 0.651. Work on C4G U16C C31U A70U yielded a yeast fitness of at most 0.5. Work on C4G G12A G52A yielded a yeast fitness of at most 0.5. C4G G9A G50C showed a yeast fitness of 0.642. In the case of C4G U7A C11A A21C C29U C49U, the yeast fitness is reported as at most 0.5. C4G U16C G44A G48A G50C C66G showed a yeast fitness of at most 0.5. With C4G C27G C34G G51A the yeast fitness was at most 0.5. C4G G17A G25C C66U gave a yeast fitness of at most 0.5. C4G C24U U35C C66U gave a yeast fitness of 0.559. For C4G C27A C46U, the yeast fitness was 0.539. C4G C11A U19C G23C U47C A70U showed a yeast fitness of at most 0.5. Work on C4G C5U G58A A70C yielded a yeast fitness of at most 0.5. For C4G G23A C55A C61A, the yeast fitness was 0.667. For C4G C31G U32G, the yeast fitness was at most 0.5. For C4G U8C U16A A21C C24G A45C G48A G67A, the yeast fitness was 0.53. C4G C34G G56A U59A showed a yeast fitness of at most 0.5. In the case of C4G G9C G52A G63C, the yeast fitness is reported as at most 0.5. In the case of C4G A57U A70U, the yeast fitness is reported as 0.869. Work on C4G G10C U35C G38U C46G yielded a yeast fitness of at most 0.5. For C4G U8A C31G, the yeast fitness was at most 0.5. C4G C5U C49A G56A G63C gave a yeast fitness of at most 0.5. For C4G G6A C11U G23A A43G, the yeast fitness was at most 0.5. With C4G C31U C55A the yeast fitness was at most 0.5. For C4G U8C G51A C66A, the yeast fitness was at most 0.5. For C4G C24A C34A C66A, the yeast fitness was at most 0.5. Work on C4G C30A C62G yielded a yeast fitness of at most 0.5. Variant C4G C34U G63A has a yeast fitness of at most 0.5. For C4G U16C, the yeast fitness was 0.806. C4G U16A showed a yeast fitness of 0.9. Variant C4G C5G U26G A45C C61U G67A has a yeast fitness of at most 0.5. For C4G C29G C60A G67C, the yeast fitness was 0.564. With C4G G44C C49G G56A C61G A65U A69G the yeast fitness was 0.641. Work on C4G C60U yielded a yeast fitness of 0.817. In the case of C4G C5U A37U C61A, the yeast fitness is reported as at most 0.5. Work on C4G A21G C27U G52C G58A yielded a yeast fitness of at most 0.5. C4G C5G C29A C34U A42U G50C G68C A69G gave a yeast fitness of 0.58. Work on C4G A37G yielded a yeast fitness of 0.851. For C4G C49U C66U, the yeast fitness was 0.681. In the case of C4G U8A G12A G48A, the yeast fitness is reported as 0.511. C4G C11G C55U G63A showed a yeast fitness of at most 0.5. With C4G C5U G44C the yeast fitness was at most 0.5. C4G C30U C55U showed a yeast fitness of at most 0.5. For C4G C5A C24U C61U C66U A70C, the yeast fitness was 0.514. C4G G17A C55G A70U showed a yeast fitness of at most 0.5. Variant C4G A21G A45U C49U A70C has a yeast fitness of at most 0.5. Variant C4G C11U A40C A57U has a yeast fitness of 0.623. C4G C29G A36C A37U A40C A45G G51A A70U gave a yeast fitness of at most 0.5. C4G C22G C24U G41A G67U showed a yeast fitness of at most 0.5. In the case of C4G G18C A37C A57C, the yeast fitness is reported as at most 0.5. For C4G G58C C62U, the yeast fitness was 0.651. For C4G G9A C49A C55U, the yeast fitness was at most 0.5. With C4G U8C C24G C30G A43C the yeast fitness was at most 0.5. In the case of C4G C24U A43U, the yeast fitness is reported as 0.65. In the case of C4G C31U A37G, the yeast fitness is reported as 0.653. C4G G18C G58C C61U G68A gave a yeast fitness of 0.615. C4G G17C U59C showed a yeast fitness of 0.746. For C4G C24A A42U U47A C60G, the yeast fitness was 0.62. In the case of C4G C11G U64A, the yeast fitness is reported as at most 0.5. C4G C11U U28G A45C U53A G63C gave a yeast fitness of 0.559. Work on C4G G6A C24U A40U C49A yielded a yeast fitness of at most 0.5. C4G G41A A45U G56C gave a yeast fitness of at most 0.5. Variant C4G A45G has a yeast fitness of 0.826. C4G A40G gave a yeast fitness of 0.74. In the case of C4G A40U, the yeast fitness is reported as 0.754. C4G G17A C30U G56A gave a yeast fitness of at most 0.5. C4G C5U A20U G39C A40G A70U gave a yeast fitness of at most 0.5. Work on C4G C22U C49A yielded a yeast fitness of at most 0.5. For C4G C5G C31A U35C, the yeast fitness was at most 0.5. Variant C4G C5U G39A G44C has a yeast fitness of at most 0.5. For C4G U8C C24G U47C, the yeast fitness was at most 0.5. In the case of C4G U8C A15G C22G G23A C49A, the yeast fitness is reported as at most 0.5. In the case of C4G U7G G12C A20U G63A C66A, the yeast fitness is reported as at most 0.5. Variant C4G G18C A57C has a yeast fitness of at most 0.5. With C4G G12U A14C A57G the yeast fitness was at most 0.5. For C4G C22G C24U G41A A57U C66A, the yeast fitness was at most 0.5. C4G U13A U53A A65G gave a yeast fitness of at most 0.5. Work on C4G U7C C27A yielded a yeast fitness of at most 0.5. Work on C4G G18A A57C yielded a yeast fitness of at most 0.5. C4G U7A C29U showed a yeast fitness of 0.504. For C4G A21G C27A G38C, the yeast fitness was at most 0.5. With C4G C11U C29U A45U the yeast fitness was at most 0.5. Variant C4G C11G U13A U59G C61G has a yeast fitness of at most 0.5. For C4G C5U G51A U53C C62U, the yeast fitness was at most 0.5. For C4G C29U C30G G39C, the yeast fitness was at most 0.5. C4G G6A showed a yeast fitness of 0.977. Variant C4G C24U has a yeast fitness of 0.993. With C4G C22G G67C the yeast fitness was 0.528. For C4G G6C G9A A20G C55A C61A, the yeast fitness was 0.615. Work on C4G C27U G41C U64A G67A yielded a yeast fitness of at most 0.5. In the case of C4G C5U C22G U64A, the yeast fitness is reported as 0.542. Variant C4G A40U A45U has a yeast fitness of 0.546. In the case of C4G G10U A14U C24U C33U G52A, the yeast fitness is reported as 0.544. In the case of C4G C5U C49A, the yeast fitness is reported as at most 0.5. C4G C34G G67A gave a yeast fitness of at most 0.5. C4G G9A A45C A57C G58C showed a yeast fitness of at most 0.5. For C4G C11U C22G A40U A43G U53C A70G, the yeast fitness was at most 0.5. Variant C4G G6A C22G C62U A70C has a yeast fitness of at most 0.5. With C4G U8C C24U A43G the yeast fitness was 0.527. With C4G U7C C27A U59G the yeast fitness was 0.574. Work on C4G A37C G51A yielded a yeast fitness of 0.628. C4G G38A C55U C60G showed a yeast fitness of at most 0.5. C4G A65C A69C showed a yeast fitness of at most 0.5. C4G A36U C66G gave a yeast fitness of at most 0.5. C4G C55A gave a yeast fitness of 0.778. For C4G C55G, the yeast fitness was 0.612. For C4G A69C, the yeast fitness was 0.878. For C4G A40G G56C, the yeast fitness was 0.537. C4G G9C C34A A40C gave a yeast fitness of 0.538. Variant C4G G50A G56A has a yeast fitness of 0.727. C4G A36G A45C C61U C62G gave a yeast fitness of at most 0.5. Variant C4G U13G has a yeast fitness of 0.882. Variant C4G U13C has a yeast fitness of 0.886. C4G C11G C55U C61A gave a yeast fitness of 0.567. Work on C4G G17A U26C U28C A40G A70C yielded a yeast fitness of at most 0.5. With C4G C27A A43U the yeast fitness was at most 0.5. With C4G G6C C34G A42G C46G the yeast fitness was at most 0.5. In the case of C4G A21G C34G, the yeast fitness is reported as at most 0.5. C4G U8C G25A A42U gave a yeast fitness of at most 0.5. Work on C4G C5U C11U A14G yielded a yeast fitness of at most 0.5. C4G C33G A40G showed a yeast fitness of 0.528. Variant C4G C31G A70C has a yeast fitness of 0.537. C4G C27A U32G G39U G41C C66G gave a yeast fitness of at most 0.5. C4G C27A C46U G58C A70C gave a yeast fitness of at most 0.5. C4G C22G A43U A57C U59C gave a yeast fitness of at most 0.5. Variant C4G C34U C66G has a yeast fitness of at most 0.5. Variant C4G U8G C24A C31G G50A A69U has a yeast fitness of at most 0.5. With C4G C22G C29A the yeast fitness was at most 0.5. Work on C4G G48U C66U yielded a yeast fitness of at most 0.5. C4G G9A U32C C33U gave a yeast fitness of at most 0.5. With C4G C5U C11U the yeast fitness was 0.505. C4G C31A G58A gave a yeast fitness of 0.635. Work on C4G G6A U13G A14G A69U yielded a yeast fitness of at most 0.5. C4G G17A A36U gave a yeast fitness of 0.691. With C4G C24G C34U U47A G48C C60U the yeast fitness was 0.521. C4G U13A C29U A40C showed a yeast fitness of at most 0.5. With C4G G17A U28A C55U the yeast fitness was at most 0.5. Work on C4G C30G G41C A70U yielded a yeast fitness of at most 0.5. Work on C4G C66A yielded a yeast fitness of 0.61. For C4G A42G A45U U54C C55G C61A, the yeast fitness was at most 0.5. For C4G C31G C55U, the yeast fitness was 0.516. With C4G U7G A36C A37C A57C C66U the yeast fitness was at most 0.5. C4G C11A C30G G67A gave a yeast fitness of at most 0.5. Work on C4G U13A G17C C30U yielded a yeast fitness of 0.657. In the case of C4G C30G U54A C55U, the yeast fitness is reported as at most 0.5. C4G G51C U54A gave a yeast fitness of at most 0.5. For C4G C49G G56U U64C A65C A70C, the yeast fitness was 0.635. Variant C4G C62U A69U has a yeast fitness of 0.672. C4G A43U A70U showed a yeast fitness of 0.623. Work on C4G G9C C46A U59A U64A yielded a yeast fitness of at most 0.5.
